From ChEMBL document CHEMBL4152184, “NB 06: From a simple lysosomotropic aSMase inhibitor to tools for elucidating the role of lysosomes in signaling apoptosis and LPS-induced inflammation” (Eur J Med Chem, 2018)
Active and inactive are the calls of the source. The rule behind the calls is not given here.

How the values were obtained:
[1] = target: T1, Sphingomyelin phosphodiesterase (Homo sapiens) (UniProt P17405); assay: Inhibition of mmLDL-stimulated acid sphingomyelinase in human PBMC lysates assessed as enzyme residual activity at 25 uM using BODIPY FL C5-sphingomyelin as substrate preincubated for 30 mins followed by mmLDL stimulation measured after 2 hrs by HPLC method
T1 sequence (whole entry): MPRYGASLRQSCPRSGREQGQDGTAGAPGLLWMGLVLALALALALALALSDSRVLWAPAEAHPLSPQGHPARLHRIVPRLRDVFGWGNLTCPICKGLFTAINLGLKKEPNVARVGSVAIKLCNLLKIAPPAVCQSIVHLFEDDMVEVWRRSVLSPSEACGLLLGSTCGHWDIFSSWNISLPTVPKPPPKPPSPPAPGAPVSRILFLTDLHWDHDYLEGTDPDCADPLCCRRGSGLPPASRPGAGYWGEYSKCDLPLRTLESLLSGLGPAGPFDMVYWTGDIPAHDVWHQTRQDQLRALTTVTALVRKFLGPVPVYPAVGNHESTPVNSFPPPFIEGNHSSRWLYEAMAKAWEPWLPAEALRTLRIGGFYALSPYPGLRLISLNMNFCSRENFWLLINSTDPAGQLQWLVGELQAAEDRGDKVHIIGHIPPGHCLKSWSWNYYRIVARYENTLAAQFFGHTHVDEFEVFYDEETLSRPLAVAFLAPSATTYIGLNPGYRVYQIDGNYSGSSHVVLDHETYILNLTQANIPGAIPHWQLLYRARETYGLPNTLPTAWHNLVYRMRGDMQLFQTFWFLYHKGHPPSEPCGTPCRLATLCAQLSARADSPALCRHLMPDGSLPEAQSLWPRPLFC

PBMC [2] = assay: Inhibition of mmLDL-stimulated apoptosis in human PBMC assessed as apoptotic cells at 2 uM preincubated for 30 mins followed by mmLDL stimulation measured after 4 hrs by YO-PRO-1/Hoechst 33342 staining based assay (reference value: 100%); format: functional; design: scale not given: the % may be the effect or the level left
Method in brief: (§1)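 PBMC pre-incubated 30 min with 2 μM compound, then stimulated with mmLDL (27 μg/mL; line 5) or TNFalpha (3 ng/mL; line 1) for 4 h. Apoptotic cells stained with YO-PRO-1 and all cells with Hoechst 33342. Each plate had control, stimulus, compound alone and compound plus stimulus; n = 3. Values are on a 0% (untreated control, corrected for spontaneous apoptosis) to 100% (stimulus alone) scale; means ± SE.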

[3] = target: T2, Sphingomyelin phosphodiesterase (Homo sapiens, UniProt P17405); assay: Inhibition of mmLDL-stimulated acid sphingomyelinase in human PBMC lysates using BODIPY FL C5-sphingomyelin as substrate preincubated for 30 mins followed by mmLDL stimulation measured after 2 hrs by HPLC method
T2 sequence (P17405 whole entry): T1 sequence (whole entry)

PBMC [4] = assay: Inhibition of TNFalpha-stimulated apoptosis in human PBMC assessed as apoptotic cells at 2 uM preincubated for 30 mins followed by TNFalpha stimulation measured after 4 hrs by YO-PRO-1/Hoechst 33342 staining based assay relative to control; format: functional; design: scale not given: the % may be the effect or the level left
Method in brief: as §1

[5] = target: T1, Sphingomyelin phosphodiesterase (Homo sapiens); assay: Inhibition of mmLDL-stimulated acid sphingomyelinase in human PBMC lysates at 0.5 to 50 uM preincubated for 30 mins followed by mmLDL stimulation measured after 4 hrs by YO-PRO-1/Hoechst 33342 staining based assay

SMILES | Activity [1] | IC50 [3] | inhibition [5] | Activity (PBMC [2]) | Activity (PBMC [4])
COc1ccc(CCN(C)CCCN2c3ccccc3Sc3ccc(Cl)cc32)cc1 | – | – | – | 71% | –
COc1ccc(CCNCCNc2cccc3ccccc23)cc1 | – | 116 µM | – | 87% | –
COc1ccc(CCN(C)CCCN2Cc3ccccc3CCc3ccccc32)cc1 | – | 17 µM | – | 8% | 2%
COc1ccc(Cn2c3ccccc3c3ccccc32)cc1 | – | 156 µM | – | 14% | 30%
COc1ccc(CCN(C)CCCn2ccc3ccccc32)cc1 | – | 21 µM | – | 84% | –
COc1ccc(CCN(Cc2ccccc2)c2ccccn2)cc1 | – | > 250 µM | – | 85% | –
COc1ccc(CC(=O)N(C)CCCN2c3ccccc3CCc3ccccc32)cc1 | – | 107 µM | – | 69% | –
COc1ccc(CCN(C)C(F)(F)C(F)(F)C(F)(F)C(F)(F)n2c3ccccc3c3ccccc32)cc1 | – | > 250 µM | – | 80% | –
COc1ccc(CCNCCNc2cccc3ccccc23)cc1OC | – | 112 µM | – | 65% | –
COc1ccc(CCN(C)CCCN2c3ccccc3CCc3ccccc32)cc1 | – | – | – | 36% | 30%
COc1ccc(CCN(C)CCCN2c3ccccc3Oc3ccccc32)cc1OC | – | 13 µM | – | 36% | –
COc1ccc(CCN2[C@H](C)CN(CCCN3c4ccccc4Oc4ccccc43)C[C@@H]2C)cc1 | – | 43 µM | – | 10% | –
CN(C)CCCN1c2ccccc2Sc2ccc(Cl)cc21 [CHLORPROMAZINE] | – | 11 µM | – | – | –
COc1ccc(CCN2CCN(CCn3c4ccccc4c4ccccc43)CC2)cc1 | – | – | – | 14% | 16%
COc1ccc(CN(C)CCCn2c3ccccc3c3ccccc32)cc1 | – | – | – | 17% | –
COc1ccc(CCN(C)CCN2c3ccccc3CCc3ccccc32)cc1OC | – | – | – | 30% | 58%
COc1ccc(CCNCc2cccc3ccccc23)cc1OC | – | 96 µM | – | 86% | –
COc1ccc(CCN(C)CCCN2C(=O)COc3ccccc32)cc1 | – | 38 µM | – | – | –
COc1ccc(CCN(C)CCCN(c2ccccc2)c2ccccc2)cc1OC | – | – | – | 59% | –
COc1ccc(CCN(C)CCC=C2c3ccccc3CCc3ccccc32)cc1OC | – | 10 µM | – | 79% | –
COc1cc(CCN(C)CCCn2c3ccccc3c3ccccc32)c(OC)cc1CCN(C)CCCn1c2ccccc2c2ccccc21 | – | 10 µM | Active | 7% | –
COc1ccc(CCN(C)CCN2c3ccccc3Sc3ccccc32)cc1OC | – | – | – | 72% | –
COc1ccc(CCN(C)CCCN2c3ccccc3Oc3ccccc32)cc1 | – | – | – | 25% | 43%
COc1ccc(CCN(C)CCN2c3ccccc3Sc3ccccc32)cc1 | – | – | – | 25% | 25%
COc1ccc(CCN(C)CCCN2c3ccccc3Sc3ccccc32)cc1 | – | 9 µM | – | 100% | –
COc1ccc(Cn2c(=O)c3ccccc3n(Cc3ccc(OC)cc3)c2=O)cc1 | – | > 250 µM | – | 4% | –
COc1ccc(CCN(C)CCCN(c2ccccc2)c2ccccc2)cc1 | – | > 250 µM | – | 35% | –
COc1ccc(CCN2[C@H](C)CN(CCCn3c4ccccc4c4ccccc43)C[C@@H]2C)cc1 | – | – | – | 25% | 0%
COc1ccc(CCNCc2cccc3ccccc23)cc1 | – | 240 µM | – | 100% | –
COc1ccc(CCN2CCCN(C3c4ccccc4CCc4ccccc43)C2)cc1 | – | – | – | 27% | 17%

Further lines, with some results ahead:

Activity [1] | IC50 [3] | inhibition [5] | SMILES | Activity (PBMC [2]) | Activity (PBMC [4])
20% | – | – | CNCCCN1c2ccccc2CCc2ccccc21 | – | –
– | > 250 µM | – | COc1ccc(CC(=O)N(C)CCCN2c3ccccc3Sc3ccc(Cl)cc32)cc1OC | 41% | –
– | 6 µM | – | COc1ccc(CCN(C)CCn2c3ccccc3c3ccccc32)cc1 | 9% | 55%
– | 31 µM | – | COc1ccc(CCN(C)CCCN2c3ccccc3CCc3ccccc32)cc1OC | 73% | –
– | > 250 µM | – | COc1ccc(CC(=O)N(C)CCCn2c3ccccc3c3ccccc32)cc1 | 100% | –
– | 15 µM | – | COc1ccc(CCN2CCCn3c4c(c5ccccc53)CCCC42)cc1 (stereo not given) | 25% | –
– | 16 µM | – | COc1ccc(CCN(C)CCCN2c3ccccc3Sc3ccccc32)cc1OC | 52% | –
– | > 250 µM | – | COc1ccc(Cn2c(=O)[nH]c3ccccc3c2=O)cc1 | 57% | 59%
– | > 250 µM | – | COc1ccc(CN2C(=O)COc3ccccc32)cc1 | 100% | –
– | 14 µM | – | COc1ccc(CCN(C)CCCn2c3ccccc3c3ccccc32)cc1OC | 24% | 41%
– | 5 µM | – | CN(C)CCCN1c2ccccc2CCc2ccccc21 [IMIPRAMINE] | 15% | 16%
– | 17 µM | – | COc1ccc(CCN(C)CCN2c3ccccc3CCc3ccccc32)cc1 | 49% | 35%
– | 10 µM | – | COc1ccc(CCN(C)CCC=C2c3ccccc3CCc3ccccc32)cc1 | 10% | –
– | 17 µM | – | COc1ccc(CCNCCCNC2c3ccccc3CCc3ccccc32)cc1 | – | –
– | 39 µM | – | COc1ccc(CCNCCCNC2c3ccccc3CCc3ccccc32)cc1OC | 43% | –
– | 12 µM | – | COc1ccc(CCN(C)CCCN2c3ccccc3Sc3ccc(Cl)cc32)cc1OC | 31% | 18%
– | > 250 µM | – | COc1ccc(CC(=O)N(C)CCN2c3ccccc3CCc3ccccc32)cc1 | 94% | 90%
– | 141 µM | – | COc1ccc(CCN2[C@H](C)CN(CCCn3c4ccccc4c4ccccc43)C[C@@H]2C)cc1OC | 35% | –
– | > 250 µM | – | COc1ccc(CCN2CCn3c4c(c5ccccc53)CCCC42)cc1 (stereo not given) | 19% | –
